This passage reports Activity results from ChEMBL document CHEMBL2169863, “Discovery, structure-activity relationship, and biological evaluation of noninhibitory small molecule chaperones of glucocerebrosidase” (J Med Chem, 2012).

Active and inactive are the calls of the source.

Assay [1] in a line: Activation of alpha-galactosidase using 4-MU-alpha-galactose as substrate.
In assay [2] the target is Lysosomal alpha-glucosidase (Homo sapiens) (UniProt P10253). Nature of the assay: Activation of alpha-glucosidase using 4-MU-alpha-glucose as substrate.
The subject of assay [3] is T1, Lysosomal acid glucosylceramidase (Homo sapiens), P04062 [N409S].
T1 sequence (whole entry): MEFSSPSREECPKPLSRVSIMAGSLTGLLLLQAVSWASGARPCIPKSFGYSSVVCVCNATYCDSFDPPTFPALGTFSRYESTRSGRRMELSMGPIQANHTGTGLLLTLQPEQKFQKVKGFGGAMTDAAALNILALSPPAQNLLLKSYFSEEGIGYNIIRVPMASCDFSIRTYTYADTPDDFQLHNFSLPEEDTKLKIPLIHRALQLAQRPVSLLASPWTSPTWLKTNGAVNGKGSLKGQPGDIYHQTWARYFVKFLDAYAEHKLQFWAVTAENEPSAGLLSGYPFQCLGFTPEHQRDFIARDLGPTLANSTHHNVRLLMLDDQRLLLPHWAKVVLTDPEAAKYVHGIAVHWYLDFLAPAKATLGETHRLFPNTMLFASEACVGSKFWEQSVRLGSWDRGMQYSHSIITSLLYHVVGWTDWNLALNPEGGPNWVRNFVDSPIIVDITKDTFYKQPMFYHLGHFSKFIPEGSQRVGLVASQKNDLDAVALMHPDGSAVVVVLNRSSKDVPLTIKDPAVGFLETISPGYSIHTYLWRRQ
In words: Activation of glucocerebrosidase N370S mutant in Gaucher patient spleen homogenates using 4-methylumbelliferone-Glc as substrate assessed as half-maximal activation concentration incubated for 5 mins prior to substrate addition measured after 30 to 45 mins by fluorimetric analysis. The assay is classed as tissue-based. The method, boiled down: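 Spleen homogenate (27 μg final) in pH 5 citrate/phosphate buffer with KCl, NaCl, MgCl₂ and 0.01% Tween-20. Compound was titrated 0.5 nM to 58 μM and preincubated 5 min at room temperature. Reaction used 1 mM 4MU-Glc for 30−45 min at 37 °C and was stopped with NaOH/glycine pH 10. Read-out was fluorescence at Ex 365/Em 440 nm. AC₅₀ is the average of N = 2.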

`CNC(=O)c1cnn2c(C)cc(C)nc12`: the outcome in assay [1], in assay [2] and in assay [3] was inactive.
Turning to `CC(=O)c1cccc(NC(=O)c2cnn3c(C)cc(C)nc23)c1`, the result in assay [1] and in assay [2] was inactive. Moreover, in assay [3], the Activity stood at 32.6 µM.
Take `Cc1ccc(NC(=O)c2cnn3c(C)cc(C)nc23)cc1`: the outcome in assay [1] and in assay [2] was inactive. Also, in assay [3], the Activity came to 1.63 µM.
For `Cc1cc(C)n2ncc(C(=O)NC(C)C)c2n1`, the result in assay [1], in assay [2] and in assay [3] was inactive.
On to `Cc1cc(C)n2ncc(C(=O)Nc3ccccc3Sc3ccccc3)c2n1`, for which the outcome in assay [1] and in assay [2] was inactive. Moreover, the Activity in assay [3] is 18.3 µM.
Take `Cc1ccc(NC(=O)c2cnn3c(-c4ccccc4)cc(C)nc23)cc1`: the outcome in assay [1], in assay [2] and in assay [3] was inactive.
On to `Cc1cc(C)n2ncc(C(=O)Nc3ccc4c(c3)OCO4)c2n1`, for which the result in assay [1] and in assay [2] was inactive. In addition, the Activity in assay [3] turned out to be 6.51 µM.
Take `Cc1cc(C)n2ncc(C(=O)N3CCCC3)c2n1`: the result in assay [1], in assay [2] and in assay [3] was inactive.
In the case of `Cc1cc(-c2ccccc2)n2ncc(C(=O)Nc3ccccc3Sc3ccccc3)c2n1`, the outcome in assay [1], in assay [2] and in assay [3] was inactive.
Consider `O=C(Nc1ccccc1Sc1ccccc1)c1cnn2c(C(F)(F)F)cc(C3CC3)nc12`, for which the outcome in assay [1] and in assay [2] was inactive.
On to `Cc1cc(C)n2ncc(C(=O)NCC(C)C)c2n1`, for which the outcome in assay [1] and in assay [2] was inactive. The Activity in assay [3] amounted to 32.6 µM.
Regarding `O=C(NC1CCCCC1)c1cnn2c(C(F)F)cc(C3CC3)nc12`, the result in assay [1] and in assay [2] was inactive.
As for `Cc1cc(C)n2ncc(C(=O)NC3CCCCC3)c2n1`, the outcome in assay [1] and in assay [2] was inactive. The Activity in assay [3] turned out to be 10.3 µM.
In the case of `COc1ccc(NC(=O)c2cnn3c(C)cc(C)nc23)cc1F`, the outcome in assay [1] and in assay [2] was inactive. The Activity in assay [3] is 1.46 µM.
`COc1ccc(NC(=O)c2cnn3c(C)cc(C)nc23)cc1OC`: the outcome in assay [1], in assay [2] and in assay [3] was inactive.
In the case of `Cc1cc(C)n2ncc(C(=O)Nc3ccc(C#N)cc3)c2n1`, the result in assay [1] and in assay [2] was inactive. Besides, the Activity in assay [3] is 20.6 µM.
On to `Cc1cc(-c2ccccc2)nc2c(C(=O)Nc3ccc(Cl)c(Cl)c3)cnn12`, for which the outcome in assay [1] and in assay [2] was inactive.
Consider `Cc1cc(C)n2ncc(C(=O)NCc3ccco3)c2n1`, for which the result in assay [1] and in assay [2] was inactive. Further, the Activity in assay [3] was determined as 51.7 µM.
Consider `COc1ccc(NC(=O)c2cnn3c(C)cc(C)nc23)cc1Cl`, for which the outcome in assay [1] and in assay [2] was inactive. Besides, the Activity in assay [3] turned out to be 2.06 µM.
As to `CC(=O)Nc1cccc(NC(=O)c2cnn3c(C)cc(C)nc23)c1`, the outcome in assay [1], in assay [2] and in assay [3] was inactive.
On to `O=C(Nc1ccc2c(c1)CCC2)c1cnn2c(C(F)F)cc(C3CC3)nc12`, for which the outcome in assay [1] and in assay [2] was inactive.
As to `CCc1ccc(NC(=O)c2cnn3c(C(F)F)cc(C4CC4)nc23)cc1`, the outcome in assay [1] and in assay [2] was inactive.
